Data from ChEMBL document CHEMBL1134320, “Structure of protein tyrosine phosphatase 1B in complex with inhibitors bearing two phosphotyrosine mimetics” (J Med Chem, 2001).

Key:
[1] = biological target: T1, M-phase inducer phosphatase 1 (Homo sapiens) (UniProt P30304); assay: Inhibitory activity against Protein tyrosine phosphatase cell division cycle 25A at 250 uM
T1 sequence (whole entry): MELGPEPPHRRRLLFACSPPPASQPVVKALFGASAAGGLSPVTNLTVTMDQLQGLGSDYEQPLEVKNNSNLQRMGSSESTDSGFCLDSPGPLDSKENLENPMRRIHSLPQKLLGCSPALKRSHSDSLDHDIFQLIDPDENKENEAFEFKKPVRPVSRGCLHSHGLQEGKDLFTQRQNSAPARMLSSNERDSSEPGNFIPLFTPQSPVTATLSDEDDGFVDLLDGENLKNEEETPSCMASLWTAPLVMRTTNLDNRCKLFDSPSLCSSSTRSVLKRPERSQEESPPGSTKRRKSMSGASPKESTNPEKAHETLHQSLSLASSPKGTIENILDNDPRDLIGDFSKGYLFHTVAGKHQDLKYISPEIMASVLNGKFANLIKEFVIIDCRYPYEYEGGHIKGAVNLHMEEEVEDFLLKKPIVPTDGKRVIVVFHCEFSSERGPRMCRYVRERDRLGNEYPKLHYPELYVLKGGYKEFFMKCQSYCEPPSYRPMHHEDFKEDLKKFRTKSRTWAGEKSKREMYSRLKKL

[2] = biological target: T2, Tyrosine-protein phosphatase non-receptor type 4 (Homo sapiens) (UniProt P29074); assay: Inhibitory activity against Protein tyrosine phosphatase PTPmeg-1 at 250 uM
T2 sequence (whole entry): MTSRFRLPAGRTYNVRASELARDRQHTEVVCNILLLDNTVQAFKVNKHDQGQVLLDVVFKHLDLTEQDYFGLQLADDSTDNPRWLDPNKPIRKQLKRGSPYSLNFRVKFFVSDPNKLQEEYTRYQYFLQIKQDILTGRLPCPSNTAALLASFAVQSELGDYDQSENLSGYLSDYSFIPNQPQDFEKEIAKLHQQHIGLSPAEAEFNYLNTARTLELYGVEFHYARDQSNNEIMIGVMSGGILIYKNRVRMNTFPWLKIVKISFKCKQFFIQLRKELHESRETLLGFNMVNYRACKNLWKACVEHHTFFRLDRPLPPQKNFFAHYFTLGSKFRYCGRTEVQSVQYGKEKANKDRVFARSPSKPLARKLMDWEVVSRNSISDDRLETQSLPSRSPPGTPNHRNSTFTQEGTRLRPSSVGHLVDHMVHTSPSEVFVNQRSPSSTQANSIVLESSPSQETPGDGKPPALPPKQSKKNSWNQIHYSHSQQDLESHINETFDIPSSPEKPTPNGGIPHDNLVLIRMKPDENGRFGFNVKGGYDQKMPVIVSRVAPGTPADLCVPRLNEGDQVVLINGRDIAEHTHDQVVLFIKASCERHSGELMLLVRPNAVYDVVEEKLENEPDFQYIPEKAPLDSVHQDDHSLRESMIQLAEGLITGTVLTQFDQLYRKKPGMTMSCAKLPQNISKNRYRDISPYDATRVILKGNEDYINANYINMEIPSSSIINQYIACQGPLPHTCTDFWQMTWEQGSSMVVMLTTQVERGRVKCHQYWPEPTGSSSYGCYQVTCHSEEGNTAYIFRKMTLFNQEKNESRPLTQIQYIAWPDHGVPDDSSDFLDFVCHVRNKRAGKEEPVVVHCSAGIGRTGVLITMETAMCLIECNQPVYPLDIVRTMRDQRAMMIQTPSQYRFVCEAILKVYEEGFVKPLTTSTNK
In short: (§1)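 Percent inhibition was measured at the single inhibitor concentration given in the line, using the FDP fluorogenic substrate at about each enzyme's KM. For CDC25a, flag-tagged protein was made in Sf9 cells (moi 5, 27 °C, 72 h) and purified on anti-flag resin to over 80% purity.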

[3] = biological target: T2, Tyrosine-protein phosphatase non-receptor type 4 (Homo sapiens); assay: Inhibitory activity against Protein tyrosine phosphatase PTPmeg-1 at 500 uM
In short: as §1

[4] = biological target: T1, M-phase inducer phosphatase 1 (Homo sapiens); assay: Inhibitory activity against Protein tyrosine phosphatase cell division cycle 25A at 250 uM
In short: as §1

[5] = biological target: T2, Tyrosine-protein phosphatase non-receptor type 4 (Homo sapiens); assay: Inhibitory activity against Protein tyrosine phosphatase PTPmeg-1 at 380 uM
In short: as §1

Question: Which results are given for O=P(O)(O)C(F)(F)c1ccc(CCCCc2ccc(C(F)(F)P(=O)(O)O)cc2)cc1?
Answer: inhibition [1]: 16%; inhibition [2]: 9%

Question: How did the inhibition [3] turn out when O=P(O)(O)C(F)(F)c1ccc(COc2ccccc2OCc2ccc(C(F)(F)P(=O)(O)O)cc2)cc1 was run?
Answer: The inhibition was 30%.

Question: Which results are given for O=P(O)(O)C(F)(F)c1ccc(COCCOCc2ccc(C(F)(F)P(=O)(O)O)cc2)cc1?
Answer: inhibition [2]: 2%; inhibition [4]: 13%

Question: With O=P(O)(O)C(F)(F)c1ccc(COc2cccc(OCc3ccc(C(F)(F)P(=O)(O)O)cc3)c2)cc1 as the compound, how does the inhibition [5] read?
Answer: Its inhibition is 30%.
